Test system: TRAP5b
Experiment: Serum TRAP5b solid-phase immunoassay
Type: in vivo, C57BL/6 mice
Conditions: 0.3 mg/kg RANKL twice a day for 10 days; PET/CT imaging study, n=4
In short: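 Male C57BL/6 mice (~23 g) got RANKL s.c. in the nape in 50 μL saline, twice a day for 10 days, under brief isoflurane; controls got vehicle. Blood was taken by submandibular venous puncture before biodistribution or at sacrifice. Serum was spun at 10,000 rpm for 5 min at 4°C and stored at −20°C. Osteoclastic TRAP5b was measured by solid-phase immunoassay. P<0.05 was significant.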

B1: RANKL: receptor activator of nuclear factor κB ligand, cytokine stimulating osteoclastogenesis; provided by Amgen (protein, UniProt O14788 140-317, looked up)
Tumor necrosis factor ligand …: IRAEKAMVDGSWLDLAKRSKLEAQPFAHLTINATDIPSGSHKVSLSSWYHDRGWAKISNMTFSNGKLIVNQDGFYYLYANICFRHHETSGDLATEYLQLMVYVTKTSIKIPSSHTLMKGGSTKYWSGNSEFHFYSINVGGFFKLRSGEEISIEVSNPSLLDPDQDATYFGAFKVRDID
With B1 the “increase of serum TRAP5b, RANKL-treated vs control cohort” value was 1.6 fold.

Source: PMC4277818 (Molecular imaging and biology : MIB : the official …, 2012)
